Paper PMC3714013 (Chemistry & biology, 2013)
Read-outs that look alike come from different tables or passages of the source. Values belong to the molecule of their own block, whether it stands above or below them. Positions of bridges follow the written chain, without caps; N, C: chain ends. No end group written: not given here.

What was measured:
[1] = system: Melan-a cells (MC1R activation); conditions: ref Candille et al., 2007; cited from earlier work
Adult male Wistar rats = test: AgRP-induced weight gain in free-feeding rats, ICV injection; type: in vivo, rat
In short: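 Adult male Wistar rats, housed individually on a 12-12h light:dark cycle with chow. Third-ventricle cannula implanted under isoflurane, recovery ≥7 days, placement verified by a plasma glucose rise after ICV 5-thio-D-glucose. ICV pre-treatment with vehicle or test peptide, then 1 h later AgRP (0.01 nmol) or vehicle; n=8–10/group. Body weight gain followed over 5 days.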

MC1R [2] = molecular target: T1, MC1R (Homo sapiens, UniProt Q01726); test: Competitive; type: binding
In short: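 Intact HEK 293T cells were transiently transfected with a human MC1R construct (calcium phosphate), harvested after 20 h and plated at 10,000–70,000 cells/well in binding buffer. Eu-NDP-MSH ([…]) plus 3-fold dilutions of test peptide (9.0×10−6M to 4.6×10−10M) were incubated for 2 h at 37°C. Read-out was time-resolved fluorescence. Tracer Kd came from saturation binding. Three independent experiments, in duplicate.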

human MC4R = human MC4R (Homo sapiens, UniProt P32245); test: Competitive; type: binding
In short: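 Intact HEK293T cells transiently transfected (calcium phosphate) with human MC4R, harvested 20 h later, in L*R binding buffer at 10,000–70,000 cells/well. […] Washed, DELFIA enhancement, time-resolved fluorescence. Three independent experiments in duplicate.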

MC1R [3] = molecular target: T1, MC1R; conditions: cited from earlier work
MC1R [4] = molecular target: T1, MC1R; conditions: read-out: MC1R Ki; ref Kiefer et al., 1998; cited from earlier work

T1 sequence (Q01726 whole entry): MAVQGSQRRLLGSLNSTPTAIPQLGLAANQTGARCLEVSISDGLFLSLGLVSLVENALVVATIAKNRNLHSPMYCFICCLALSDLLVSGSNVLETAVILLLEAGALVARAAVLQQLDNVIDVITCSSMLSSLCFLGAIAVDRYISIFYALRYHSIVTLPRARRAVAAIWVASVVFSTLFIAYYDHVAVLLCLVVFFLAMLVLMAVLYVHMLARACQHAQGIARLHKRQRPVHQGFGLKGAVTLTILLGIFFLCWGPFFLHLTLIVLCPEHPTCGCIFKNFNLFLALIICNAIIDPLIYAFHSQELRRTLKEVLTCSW
human MC4R, sequence (P32245 whole entry): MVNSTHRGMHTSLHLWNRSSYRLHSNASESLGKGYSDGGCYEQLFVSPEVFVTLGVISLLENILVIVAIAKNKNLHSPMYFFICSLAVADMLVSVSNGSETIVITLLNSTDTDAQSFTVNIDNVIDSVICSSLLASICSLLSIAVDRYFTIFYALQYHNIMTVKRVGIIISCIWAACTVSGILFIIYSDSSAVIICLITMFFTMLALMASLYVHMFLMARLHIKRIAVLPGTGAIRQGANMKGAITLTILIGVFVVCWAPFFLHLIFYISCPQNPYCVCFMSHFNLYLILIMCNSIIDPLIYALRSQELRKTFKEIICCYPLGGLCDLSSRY

Molecule: canine β-defensin 103 [CBD103]
effect on cAMP levels in Melan-a cells [1]: neither CBD103 ([Candille et al., 2007]) nor HBD3 (Figure S1A) stimulate or reduce cAMP levels

Molecule: Agouti-related protein (SPRRCVRLHESCLGQQVPCCDPCATCYCRFFNAFCYCRKLGTATNLCSRT; UniProt P56473 82-131, looked up) [AgRP]
effect on body weight (energy balance response) (Adult male Wistar rats; ICV 0.01 nmol (submaximal dose)): increased weight gain
effect on food intake in the first 24 hours (Adult male Wistar rats; ICV 0.01 nmol, data not shown): no detectable effect on food intake

Ki (MC1R [2]): 297 nM
Ki (human MC4R): 436 nM
Molecule: GIINTLQKYYSRVRGGRSAVLSSLPKEEQIGKSSTRGRKSSRRKK-NH2 [Cys->Ser]

Ki (MC1R [2]): > 5000 nM
Molecule: GIINTLQKYYSRVRGGRSAV-NH2 [N-term Truncate]

Molecule: Asip (from UniProt P42127)
Ki (MC1R [3]): 2.6 nM

Ki (MC1R [2]): 243 nM
Ki (human MC4R): 206 nM
Molecule: GIINTLQKYYCRVRGGRSAVLSSLPKEEQIGKSSTRGRKCSRRKK-NH2 (disulfide 11-40) [CysT-V]

B1: RFF→AFF mutation in Asip: Asip mutant with RFF motif changed to AFF, literature value (protein)
chain: HLALEETLGDDRSLRSNSSMNSLDFSSVSIVALNKKSKKISRKEAEKRKRSSKKKASMKKVARPPPPSPCVATRDSCKPPAPACCDPCASCQCAFFGSACTCRVLNPNC
Ki (MC1R [4]): > 1900 nM
